Measured values reported in ChEMBL document CHEMBL2440113, “Synthesis, radiofluorination, and in vivo evaluation of novel fluorinated and iodinated radiotracers for PET imaging and targeted radionuclide therapy of melanoma” (J Med Chem, 2013).

What was measured:
Details in all cases: in vivo
[1] = tested on: Muscle tissue; assay: Biodistribution in muscle of C57BL/6J mouse harboring mouse B16-Bl6 cells at 8 to 12 MBq, iv after 1 hr by PET analysis; format: ADME, organism-based
Outline: (§1)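 C57BL/6J mice were inoculated s.c. on the right shoulder with 3x10⁵ B16Bl6 cells in PBS under isoflurane, and imaged at day 10 or 14 (tumor volume 431.8 ± 154.3 mm³). The ¹⁸F tracer was given i.v. via tail vein, 8-12 MBq (methods: 9-12 MBq/0.15 mL). Under ketamine/xylazine i.p., a 25-min whole-body static PET scan ran at 1 h. ROI %ID/g = counts/g/min ÷ injected dose. n=2-8; mean ± SD.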

[2] = tested on: Mus musculus; assay: Biodistribution in eye of C57BL/6J mouse harboring mouse B16-Bl6 cells at 8 to 12 MBq, iv after 1 hr by PET analysis; format: ADME, organism-based; outline: as §1
[3] = Ratio of drug level in tumor to muscle in C57BL/6J mouse harboring mouse B16-Bl6 cells at 8 to 12 MBq, iv after 1 hr by PET analysis; format: ADME, organism-based
Outline: (§2)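 Static whole-body PET at 1 h after tail-vein injection of [18F]tracer (9-12 MBq/0.15 mL) in C57BL/6J mice carrying subcutaneous B16Bl6 shoulder tumours (3x10⁵ cells), imaged day 10 or 14. Mice under ketamine/xylazine ip. 25 min acquisition, OSEM reconstruction. ROI % ID/g = counts/g/min ÷ injected dose; ratios = tumour % ID/g ÷ organ % ID/g. n=2-8; mean ± SD.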

[4] = tested on: Mus musculus; assay: Biodistribution in tumor of C57BL/6J mouse harboring mouse B16-Bl6 cells at 8 to 12 MBq, iv after 1 hr by PET analysis; format: ADME, organism-based, Neoplasm; outline: as §2
[5] = tested on: Bone; assay: Biodistribution in bone of C57BL/6J mouse harboring mouse B16-Bl6 cells at 8 to 12 MBq, iv after 1 hr by PET analysis; format: ADME, organism-based, Bone element; outline: as §1
[6] = Ratio of drug level in tumor to bone in C57BL/6J mouse harboring mouse B16-Bl6 cells at 8 to 12 MBq, iv after 1 hr by PET analysis; format: ADME, organism-based; outline: as §2

Drug uptake [1] [% ID/g] | Drug uptake [2] [% ID/g] | Ratio [3] | Drug uptake [4] [% ID/g] | Drug uptake [5] [% ID/g] | Ratio [6] | Structure (SMILES)
0.83 | 9.49 | 8.27 | 6.74 | 3.39 | 1.99 | CCN(C/C=C/C[18F])CCNC(=O)c1cnc2cc(I)ccc2n1
0.82 | 2.7 | 5.07 | 4.16 | 2.77 | 1.46 | CCN(CC#CC[18F])CCNC(=O)c1cnc2cc(I)ccc2n1
0.9 | 10.46 | 11.86 | 10.56 | 7.05 | 1.5 | CCN(CCC[18F])CCNC(=O)c1cnc2cc(I)ccc2n1
1.02 | 1.4 | 1.95 | 2.02 | 1.31 | 1.31 | CCN(CC[18F])CCNC(=O)c1cnc2cc(I)ccc2n1
